Shown are actives, neighbours in structure and some others; about 3.1% of the full set was active somewhere.
PAX8 reporter – inhibitors of PAX8 transcriptional activity in RMG-I cells. RMG-I TPO-luciferase reporter, SteadyGlo, 24 h. actives 1.2% (n = 360,000). inhibition, % at 12.6 µM;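 active means mean replicate inhibition at least 60% with every replicate also reaching 60%; inconclusive means only one of the two criteria is met; inactive means mean below 60% and not all replicates reaching 60%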;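 further: luciferase light reporting Pax8 driven TPO promoter activity; plate controls were median of neutral control wells for no effect and mitoxantrone controls for full effect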
FN deposit inh – fibronectin deposition inhibition; AID 743247; AH1F fibroblasts, Alexa488-fibronectin deposition fluorescence, overnight; inhibition, % at 12.6 µM; actives 0.086% (n = 350,000);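 active means mean inhibition across replicates of 30% or more, regardless of how many single replicates reach that level; inconclusive means mean under 30% yet at least half of replicates reach 30%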;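 further: positive control wells lacked labelled fibronectin entirely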
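Measured by – fluorescence 485/525 nm · System – AH1F fibroblast monolayer, labelled fibronectin deposition · Amount – 10000 cells per well · Buffer or medium – serum-reduced DMEM (2% serum) · Doses – single dose, pinned · Also added – fluorescent fibronectin at 24 nM final · Schedule – 1 h cell attachment, overnight exposure to compound and label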
FGF22 binding – shifts melting point of recombinant human FGF22. actives 1.5% (n = 340,000). Q9HCT0. activity (Tm shift, normalised), % at 9.99 µM. recombinant FGF22 thermal shift, SYPRO orange fluorescence; percent of sucrose octasulfate shift, DMSO zero;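 active means mean Tm shift, scaled 0 neutral to 100 positive control, at about 1.3% or above, every replicate too, limit read from the data; inconclusive means no clear call, values can overlap the other calls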
Target sequence (Q9HCT0 whole entry, looked up): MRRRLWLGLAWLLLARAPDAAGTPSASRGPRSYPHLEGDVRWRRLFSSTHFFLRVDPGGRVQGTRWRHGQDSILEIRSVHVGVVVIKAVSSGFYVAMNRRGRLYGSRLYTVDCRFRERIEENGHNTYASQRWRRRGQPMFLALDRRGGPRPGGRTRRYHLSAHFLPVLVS
HIV Env fusion – inhibitors of HIV Env-mediated cell fusion; inhibition, % at 12.3 µM; HeLa-JRFL Env/CEM21 cell fusion, luciferase; actives 1.1% (n = 360,000); AID 651610;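 active means mean replicate inhibition score of at least 50 and every replicate individually at or above 50; inconclusive means only one of the two criteria met; inactive means mean below 50 and not all replicates reaching 50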;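 further: 0% = plate neutral controls and 100% = maraviroc near 300 nM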
PGC1a acetyl inh – modulators of PGC1a acetylation; AID 651687; U2OS PGC1a acetylation, AlphaScreen anti-acetyl-lysine; with virally co-expressed GCN5 acetyltransferase; actives 0.17% (n = 350,000); inhibition, % at 15.6 µM;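 active means every replicate shows inhibition of at least 40%; inconclusive means mean inhibition at least 40% but some replicate below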;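 further: 0% = neutral control wells and 100% = positive control wells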
EWS-Fli inh – inhibitors of EWS/Fli oncoprotein transcriptional activity; A673 NR0B1-luciferase reporter, viability-normalised; inhibition, % at 12.6 µM; actives 0.67% (n = 350,000);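 active means mean inhibition of at least 50% after viability correction, with every replicate also passing that limit; inconclusive means mean reaches 50% but only one of two replicates passes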;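 further: firefly luciferase signal divided by Alamar Blue viability fluorescence both relative to DMSO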
Numbers without * were called inactive; ? = inconclusive; / = no result given; ! = not active in a repeat; [ ] = dose if it differs, or a comment.

SMILES	PAX8 reporter	FN deposit inh	FGF22 binding	HIV Env fusion	PGC1a acetyl inh	EWS-Fli inh
COc1cccc(OC)c1C1=NCC(=O)Nc2c1oc1ccc(Br)cc21	76*	-3	0	-178	-18	47
COC(=O)C1=C(c2ccc(OCc3ccccc3)cc2)C[C@@H]2CC[C@H]1N2C(=O)NCCCCc1ccccc1	62*	0	0	-227	6	11
COc1ccc(CC2NCC(O)C2OC(C)=O)cc1 (centres undefined)	/	/	0	/	92*	59*
COC(=O)[C@@H]1[C@@H](CO)[C@@H]2Cn3c(ccc(-c4ccncc4)c3=O)[C@H]1N2S(=O)(=O)c1ccccc1C	2	/	0	/	/	1
O=C1NC(=O)[C@]2(Cc3ccccc3N3CCN(c4ccccc4)CC32)C(=O)N1c1ccccc1 (some centres undefined)	/	31*	/	-51	4	/
O=C(Cc1ccccc1)N1CCCCN2[C@H](CO)[C@@H](c3ccc(-c4ccccc4)cc3)[C@@H]2C1	-7	/	0	/	2	/
CC(=O)C1C(N2CC2)CC2C3CC=C4CC(O)CCC4(C)C3CCC21C (centres undefined)	5	-8	44*	-42	-27	15
O=C(NN=Cc1ccc(N(CCCl)CCCl)cc1)C(=O)c1c[nH]c2ccccc12	25	3	0	5	12	13
O=C1C=CC(=O)C2C1C1(Cl)C(Cl)=C(Cl)C2(Cl)C1(Cl)Cl (centres undefined)	5	-25	0	66*	3	-1
N#CC(C#N)=NNc1ccc(-n2ccc(C(F)(F)F)n2)cc1	94*	-27	0	-17	8	23
CC[C@@]1(O)C(=O)OCc2c1cc1n(c2=O)Cc2cc3c(NC(=O)CN)cccc3nc2-1	99*	-15	0	69*	/	56*
COC(=O)[C@H]1[C@H](CO)[C@H]2Cn3c(ccc(-c4ccncc4)c3=O)[C@@H]1N2S(=O)(=O)c1ccccc1F	-1	/	0	/	/	1
O=C(Cc1ccccc1)N1CC2(C1)[C@H](c1ccccc1)[C@H](CO)N2Cc1cccc(F)c1	17	/	0	/	-17	8
N#Cc1cccc(-c2ccc([C@@H]3[C@@H](CO)N4CCCCN(C(=O)Cc5cccnc5)C[C@H]34)cc2)c1	-8	/	0	/	2	-6
COc1ccc(-c2ccc([C@H]3[C@H]4CN(C(=O)Cc5ccccc5)CCCCN4[C@H]3CO)cc2)cc1	13	/	0	/	-5	/
COC1=C(C)C(=O)C2=C(C1=O)C(CO)N1C(C#N)C3CC4C(C1C2N1CCOC41)N3C (centres undefined)	92*	-12	0	67*	-3	1
COc1ccc(CC(=O)N2CCN(C)CC2)cc1	/	-3	/	-74	10	/
COc1ccc(N2C(=O)C(=O)N(c3ccc(OC)cc3)P2(=O)N(CCCl)CCCl)cc1	7	2	43*	-1	-6	-15
OC1/C(=C/c2ccc(F)cc2)N2CCC1CC2 (centres undefined)	-28	-4	43*	12	5	-22
CC(C)CC#Cc1ccc([C@H]2[C@@H](CO)N3CCCCN(C(=O)Cc4ccccn4)C[C@H]23)cc1	-13	/	0	/	-4	10
CC(C)NC(=O)N1CC2C(c3ccccc3)C(C1)N2C (centres undefined)	/	-3	/	/	/	/
O=C(O)[C@@H]1[C@@H](CO)[C@@H]2Cn3c(ccc(-c4ccccc4)c3=O)[C@H]1N2CC1CCCCC1	-8	/	0	/	/	-4
C[C@@H]1C[C@@H]([C@H](O)CC2CC(=O)NC(=O)C2)C(=O)[C@@H](C)C1	/	/	0	/	73*	42
CCN(CC)c1ccc(/C=C2\C(=O)NC(=O)N(CC3CCCO3)C2=O)cc1 (centres undefined)	-8	-7	43*	3	/	-4
COC(=O)C1=C(c2cc3ccccc3o2)C[C@@H]2CC[C@H]1N2C(=O)N1CCCCC1	29	-14	/	-56	-11	58*
SMILES	PAX8 reporter	FN deposit inh	FGF22 binding	HIV Env fusion	PGC1a acetyl inh	EWS-Fli inh
CCOCCN1CCC(OC(C)=O)C(C)C1 (centres undefined)	-15	8	/	-2	42*	/
C=C1C(C)C2C(Cc3ccccc3)NC(=O)C23OC(=O)/C=C/C(O)CCCC(C)C/C=C/C3C1O (centres undefined)	93*	41*	0	?	3	-12
C/C=C/c1ccc(C2[C@@H]3CN(Cc4cccnc4)C[C@H]2N3)cc1 (some centres undefined)	2	-1	/	/	-8	7
COC(=O)[C@@H]1[C@@H](CO)[C@@H]2Cn3c(ccc(-c4ccccc4)c3=O)[C@H]1N2CC1CCCC1	/	/	/	/	3	-2
CCC(C)n1c(O)c(C=NC(C)c2ccccc2)c(=O)[nH]c1=S (centres undefined)	23	5	0	3	/	14
O=C(Cc1ccccc1)N1C[C@H]2[C@@H](c3ccccc31)[C@@H](CO)N2Cc1ccccc1	5	/	1	/	-9	8
OC(c1ccccc1)(c1ccc(Cl)cc1)C1CN2CCC1CC2 (centres undefined)	-6	7	0	-37	-8	13
O=C(O)[C@H]1[C@H](CO)[C@H]2Cn3c(ccc(-c4cncnc4)c3=O)[C@@H]1N2C(=O)NC1CCCC1	-9	/	0	/	/	6
C[C@@H]1CN([C@H](C)CO)C(=O)CCCn2nncc2CO[C@H]1CN(C)C(=O)Oc1ccc2ccccc2c1	0	3	43*!	-1	8	-1
C[C@H]1CCC/C=C/[C@@H]2C[C@H](O)C[C@H]2[C@H](O)/C=C/C(=O)O1	110*	-2	0	94*!	69*	54*
COOCC1(C(=O)OC)C[C@H](c2ccc(OC)cc2)N(Cc2ccccc2OC)[C@@H]1c1ccccc1C (some centres undefined)	-15	2	0	89*	/	-4
COC(=O)[C@H]1[C@H](CO)[C@H]2Cn3c(ccc(C4=CCCCC4)c3=O)[C@@H]1N2Cc1cccnc1	3	/	0	/	5	-2
CC(C)(C)c1cc([N+](=O)[O-])cc(C(C)(C)C)c1O	67*	5	0	58*	/	2
CCCCCCC[n+]1ccc(-c2cc[n+](CCCCCCC)cc2)cc1	86*	-5	-1	6	/	3
O=C(Cc1ccccn1)N1CCCCN2[C@@H](CO)[C@H](c3ccc(-c4ccc(F)cc4)cc3)[C@@H]2C1	-1	/	0	/	1	-2
O=c1[nH]c2ccccc2n1C1CCN(Cc2ccc(-c3nc4ccccc4nc3-c3ccccc3)cc2)CC1	48	/	0	-41	/	9
COC(=O)C1=C(c2ccc(OCc3ccccc3)cc2)C[C@@H]2CC[C@H]1N2C(=O)NCCc1ccc(F)cc1	7	-1	0	0	7	4
CC(=O)c1c(C)n(C2CCCCC2)c2ccc(O)cc12	-12	5	-1	62*	55*	4

Screening results: PubChem, Broad Institute
